pIC50: −log10 of the molar value. The source made the active and inactive calls. No cut-off for these calls is given here.
Tests used:
SK-OV-3 = assay: Cytotoxicity against human SKOV3 cells assessed as growth inhibition by SRB assay; type: functional, cell-based
Procedure, shortened: (§1)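 Human cancer lines supplied by NCI. Cytotoxicity was measured by sulforhodamine B (SRB) assay at KRICT, with doxorubicin as positive control. IC50 reported.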

SK-MEL-2 = assay: Cytotoxicity against human SK-MEL-2 cells assessed as growth inhibition by SRB assay; type: functional, cell-based; procedure, shortened: as §1
BV-2 [1] = assay: Cytotoxicity against mouse BV2 cells assessed as cell viability by MTT assay; type: cell-based
Procedure, shortened: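 Viability of BV-2 microglia was measured by MTT assay in parallel with the LPS-stimulated NO experiment: 3 × 10^4 cells/well, 30 min compound pretreatment, then 100 ng/mL LPS for 24 h.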

A549 = assay: Cytotoxicity against human A549 cells assessed as growth inhibition by SRB assay; type: functional, cell-based; procedure, shortened: as §1
HCT-15 = assay: Cytotoxicity against human HCT15 cells assessed as growth inhibition by SRB assay; type: functional, cell-based; procedure, shortened: as §1
BV-2 [2] = assay: Antiinflammatory activity in mouse BV2 cells assessed as inhibition of LPS-induced nitrite production incubated for 30 mins prior to LPS challenge measured after 24 hrs by Griess assay; type: functional, cell-based
Procedure, shortened: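 BV-2 murine microglia seeded at 3 × 10^4 cells/well, grown 24 h, then pretreated with compound for 30 min before 100 ng/mL LPS stimulation for a further 24 h. Nitrite in the medium was read by Griess reaction (1% sulfanilamide, 0.1% N-1-naphthylethylenediamine dihydrochloride in 5% phosphoric acid), with absorbance at 540 nm after 10 min against a sodium nitrite standard. L-NMMA was the positive control. IC50 reported.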

Structure (SMILES) | pIC50 (SK-OV-3) | pIC50 (SK-MEL-2) | Activity (BV-2 [1]) | pIC50 (A549) | pIC50 (HCT-15) | pIC50 (BV-2 [2]) | Activity (BV-2 [2])
CC(C)(O)[C@H](O)CC[C@@H](CO)[C@H]1CC[C@@]2(C)C3=C(C[C@H](O)[C@]12C)[C@@]1(C)C[C@@H](O)[C@H](O)C(C)(C)[C@@H]1CC3=O | 5.13 | 5.32 | Non-toxic | 5.40 | 5.07 | 4.30 | 
COC(=O)CNC(=O)CC(C)(O)CC(=O)O[C@H]1[C@H](O)C[C@]2(C)C3=C(CC[C@H]2C1(C)C)[C@]1(C)CC[C@H]([C@H](C)CC[C@@H](O)C(C)(C)O)[C@@]1(C)[C@@H](O)C3 (some centres not stated) | < 4.52 | 5.07 | Toxic | < 4.52 | < 4.52 |  | inactive
C[C@H](CC[C@@H](O)C(C)(C)O)[C@H]1CC[C@@]2(C)C3=C(CC(=O)[C@]12C)[C@@]1(C)C[C@@H](O)[C@H](O)C(C)(C)[C@@H]1CC3 | 5.01 | < 4.52 | Non-toxic | < 4.52 | < 4.52 |  | inactive
CC(C)(O)[C@H](O)CC[C@@H](CO)[C@H]1CC[C@@]2(C)C3=C(C[C@H](O)[C@]12C)[C@@]1(C)C[C@@H](OC(=O)C[C@@](C)(O)CC(=O)O)[C@H](O)C(C)(C)[C@@H]1CC3 | 4.79 | 4.60 | Non-toxic | 4.59 | 4.55 |  | inactive
COC(=O)CNC(=O)CC(C)(O)CC(=O)O[C@H]1[C@H](O)C[C@]2(C)C3=C(CC[C@H]2C1(C)C)[C@]1(C)CC[C@H]([C@H](CO)CC[C@@H](O)C(C)(C)O)[C@@]1(C)[C@@H](O)C3 (some centres not stated) | < 4.52 | 5.04 |  | < 4.52 | < 4.52 |  | inactive
CC(C)(O)[C@H](O)CC[C@@H](CO)[C@H]1CC[C@]2(C)[C@]1(C)[C@@H](O)C=C1[C@]23O[C@H]3C[C@H]2C(C)(C)[C@@H](O)[C@H](O)C[C@]12C | 5.15 | 5.08 | Non-toxic | 5.18 | 5.07 |  | inactive
CC(C)(O)[C@H](O)CC[C@@H](CO)[C@H]1CC[C@@]2(C)C3=CC[C@H]4C(C)(C)[C@@H](O)[C@H](O)C[C@]4(C)C3=C[C@H](O)[C@]12C | 5.48 | 5.34 | Toxic | 5.35 | 5.11 |  | inactive
C[C@H](CC[C@@H](O)C(C)(C)O)[C@H]1CC[C@@]2(C)C3=C(C[C@H](O)[C@]12C)[C@@]1(C)C[C@@H](OC(=O)CC(C)(O)CC(=O)O)[C@H](O)C(C)(C)[C@@H]1CC3 (some centres not stated) | 4.65 | 4.78 | Non-toxic | 4.57 | 4.55 | 4.03 | 
CC(C)(O)[C@H](O)CC[C@@H](CO)[C@H]1CC[C@@]2(C)C3=C(CC(=O)[C@]12C)[C@@]1(C)C[C@@H](O)[C@H](O)C(C)(C)[C@@H]1CC3 | 5.10 | < 4.52 | Toxic | < 4.52 | < 4.52 |  | inactive
COC(=O)CNC(=O)CC(C)(O)CC(=O)O[C@@H]1C[C@]2(C)C3=C(CC[C@H]2C(C)(C)[C@H]1O)[C@]1(C)CC[C@H]([C@H](C)CC[C@@H](O)C(C)(C)O)[C@@]1(C)[C@@H](O)C3 (some centres not stated) | < 4.52 | 5.04 | Toxic | < 4.52 | < 4.52 |  | inactive
C[C@H](CC[C@@H](O)C(C)(C)O)[C@H]1CC[C@@]2(C)C3=C(C[C@H](O)[C@]12C)[C@@]1(C)C[C@@H](O)[C@H](O)C(C)(C)[C@@H]1CC3 | 5.07 | 5.29 | Toxic | 5.11 | 5.09 |  | inactive
C[C@H](CC[C@@H](O)C(C)(C)O)[C@H]1CC[C@@]2(C)C3=C(C[C@H](O)[C@]12C)[C@@]1(C)C[C@@H](O)[C@H](OC(=O)C[C@@](C)(O)CC(=O)O)C(C)(C)[C@@H]1CC3 | < 4.52 | < 4.52 |  | < 4.52 | < 4.52 |  | inactive
CC(C)(O)[C@H](O)CC[C@@H](CO)[C@H]1CC[C@@]2(C)C3=C(C[C@H](O)[C@]12C)[C@@]1(C)C[C@@H](O)[C@H](OC(=O)C[C@@](C)(O)CC(=O)O)C(C)(C)[C@@H]1CC3 | < 4.52 | < 4.52 | Non-toxic | < 4.52 | < 4.52 |  | inactive
COc1cccc2c1C(=O)c1c(O)c3c(c(O)c1C2=O)C[C@@](O)(C(=O)CO)C[C@@H]3O[C@H]1C[C@H](N)[C@H](O)[C@H](C)O1 [DOXORUBICIN] | 8.00 | 8.00 |  | 7.70 | 6.89 |  | 
CC(C)(O)[C@H](O)CC[C@@H](CO)[C@H]1CC[C@@]2(C)C3=C(C[C@H](O)[C@]12C)[C@@]1(C)C[C@@H](O)[C@H](O)C(C)(C)[C@@H]1CC3 | 5.55 | 5.64 | Toxic | 5.63 | 5.51 |  | inactive
COC(=O)CNC(=O)CC(C)(O)CC(=O)O[C@@H]1C[C@]2(C)C3=C(CC[C@H]2C(C)(C)[C@H]1O)[C@]1(C)CC[C@H]([C@H](CO)CC[C@@H](O)C(C)(C)O)[C@@]1(C)[C@@H](O)C3 (some centres not stated) | < 4.52 | 5.24 | Toxic | < 4.52 | < 4.52 |  | inactive

— ChEMBL document CHEMBL2375346, “Lanostane triterpenoids from the mushroom Naematoloma fasciculare” (J Nat Prod, 2013)
